Assay outcomes as filed in PubChem BioAssay.
KCC2 mod: KCC2 cotransporter modulators, thallium flux, primary screen, cell-based, HEK293 KCC2, FluoZin-2 fluorescence, MLSMR | B-score of Tl+ flux slope (higher = more flux/activation; lower = inhibition) at 10 µM | KCC2 cells, thallium flux FluoZin-2 fluorescence | actives 2.2% (n = 190,000) | Solute carrier family 12 member 5 (Homo sapiens), Q9H2X9;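 active = thallium flux slope and its plate-corrected score both differing from the plate sample mean at a set confidence after two filtering rounds, in either direction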;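 also: slope of fluorescence scaled to starting intensity during 10 to 20 s after thallium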
Target sequence (Q9H2X9 whole entry, looked up): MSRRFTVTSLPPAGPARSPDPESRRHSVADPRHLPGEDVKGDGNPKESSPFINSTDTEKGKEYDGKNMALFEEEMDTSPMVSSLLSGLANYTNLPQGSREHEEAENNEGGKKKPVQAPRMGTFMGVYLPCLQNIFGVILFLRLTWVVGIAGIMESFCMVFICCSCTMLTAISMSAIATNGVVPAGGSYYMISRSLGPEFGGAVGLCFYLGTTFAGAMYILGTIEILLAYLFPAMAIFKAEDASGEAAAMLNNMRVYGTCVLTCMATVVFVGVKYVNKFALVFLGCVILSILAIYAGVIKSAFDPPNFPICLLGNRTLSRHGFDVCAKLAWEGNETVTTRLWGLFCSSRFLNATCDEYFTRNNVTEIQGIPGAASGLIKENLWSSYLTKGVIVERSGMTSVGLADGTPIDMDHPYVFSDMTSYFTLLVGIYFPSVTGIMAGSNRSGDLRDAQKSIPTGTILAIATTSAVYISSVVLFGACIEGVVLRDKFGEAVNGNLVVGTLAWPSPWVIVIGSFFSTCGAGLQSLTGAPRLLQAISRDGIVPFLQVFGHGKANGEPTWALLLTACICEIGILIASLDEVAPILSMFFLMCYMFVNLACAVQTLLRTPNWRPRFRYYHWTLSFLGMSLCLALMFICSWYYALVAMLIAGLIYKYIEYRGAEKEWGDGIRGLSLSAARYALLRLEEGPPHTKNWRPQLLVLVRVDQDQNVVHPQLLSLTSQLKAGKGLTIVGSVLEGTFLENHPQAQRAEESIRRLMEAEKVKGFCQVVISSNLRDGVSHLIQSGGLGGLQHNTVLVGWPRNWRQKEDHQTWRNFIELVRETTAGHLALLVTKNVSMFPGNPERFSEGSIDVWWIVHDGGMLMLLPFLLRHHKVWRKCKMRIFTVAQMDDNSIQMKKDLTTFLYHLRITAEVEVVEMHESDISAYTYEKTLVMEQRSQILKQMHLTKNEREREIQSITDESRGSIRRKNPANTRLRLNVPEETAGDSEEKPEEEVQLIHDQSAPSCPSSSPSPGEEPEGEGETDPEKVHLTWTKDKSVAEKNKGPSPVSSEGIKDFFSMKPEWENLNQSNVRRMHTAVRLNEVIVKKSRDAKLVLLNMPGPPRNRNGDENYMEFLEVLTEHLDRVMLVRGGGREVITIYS
ROMK mod: ROMK potassium channel modulators, primary screen, cell-based, thallium flux, MLSMR library. ATP-sensitive inward rectifier potassium channel 1 (Homo sapiens), P48048. Tet-inducible ROMK, thallium flux fluorescence; actives lie on both sides. B-score at 10 µM. actives 2% (n = 130,000). AID 1918, 2009;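 active = signal ratio slope over the read window, or its plate-corrected B-score, at least 3 SD from the plate mean, either direction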;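 also: B-score of the F/F0 ratio slope over 7 to 12 s after thallium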
MT stabilize HCS: microtubule stabilizers in HeLa cells, primary screen, imaging, high-content imaging; HeLa tubulin immunostaining HCS, 24 h; share of cells brighter than vehicle mean+2SD; % tubulin-high responders, % at 10 µM; actives 0.83% (n = 200,000); AID 2205, 2009;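 active = plate Z-score above 3 for both tubulin-high and condensed-nucleus cell shares, with cell loss under 80%, at 10 µM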;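 also: anti alpha tubulin signal scored within the nucleus-defined area of each cell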
Redox H2O2 prof: compounds producing H2O2 with reducing agent – biochemical, NIH compound library profiling, artefact control for MLSCN library redox annotation, primary screen; DTT-dependent redox cycling H2O2, phenol red/HRP absorbance; 100% = 100 µM peroxide control, 0% = buffer; actives 0.03% (n = 200,000); activation, % at 10 µM;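 active = activation of at least 50% relative to the plate's high and low controls in the primary single-dose screen; inactive = activation below 50%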;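 also: compound incubated with DTT at 0.8 mM final as the reducing agent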
bCat nuc transl: modulators of beta-catenin nuclear translocation, primary screen, imaging, HeLa cells, immunofluorescence, high-content; nuclear translocation activity, % at 5 µM; actives 0.3% (n = 190,000); AID 1665, 2009;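 active = nuclear translocation activity above 50% at 5 µM, with a well cell count of 50 or more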;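 also: per-cell ratio of nuclear to cytoplasmic median beta-catenin stain intensity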
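Technique: fluorescence imaging of beta-catenin antibody stain plus DAPI / Material: human HeLa cell line / Incubation: compound treatment 24 h, 37°C, 5% CO2 / Read-out basis: % activation of per-cell nuclear versus cytoplasmic median beta-catenin signal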
Hits are given with their value. A selection: hits, their analogues and other compounds. The true share with any hit is near 3.7%.

How did O=C(N/N=C/c1cccc2ccccc12)c1n[nH]c2c1CCCC2 do in these assays?
KCC2 mod: inactive; ROMK mod: inactive; MT stabilize HCS: 31; Redox H2O2 prof: inactive; bCat nuc transl: inactive

Results for COc1ccc(CCN2C(=O)c3cccc4c(C(=O)N5CCCCC5)ccc(c34)C2=O)cc1OC ?
KCC2 mod: inactive; MT stabilize HCS: inactive; Redox H2O2 prof: inactive; bCat nuc transl: inactive

What do the screens show for `CC(C(=O)c1ccccc1)[n+]1cccc(C(N)=O)c1` (configuration not stated)?
bCat nuc transl: inactive

How did Cc1ccc(N/C(N)=N/c2nc3c(c(=O)[nH]2)CCCC3)c(C)c1 do in these assays?
KCC2 mod: inactive; MT stabilize HCS: 20; Redox H2O2 prof: inactive; bCat nuc transl: inactive

How did CCc1ccc(NC(=O)CSc2nc3ccccc3c(=O)n2CCCC(=O)N2CCCC2)cc1 do in these assays?
KCC2 mod: inactive; ROMK mod: inactive; MT stabilize HCS: 27; Redox H2O2 prof: inactive

Results for CCOC(=O)/C(=C/c1c[nH]c2ccccc12)NC(C)=O ?
MT stabilize HCS: inactive; Redox H2O2 prof: inactive

Results for S=C(Nc1cccc(Cl)c1Cl)Nn1cnnc1 ?
KCC2 mod: inactive; MT stabilize HCS: inactive; Redox H2O2 prof: inactive; bCat nuc transl: inactive

Results for CCOC(=O)N1N=C(C)CC1(O)c1ccc(Cl)cc1 (configuration not stated) ?
KCC2 mod: inactive; ROMK mod: inactive; MT stabilize HCS: inactive; Redox H2O2 prof: inactive; bCat nuc transl: inactive

How did Cc1ccc(C(=O)c2cc([N+](=O)[O-])ccc2N2CCCCC2)cc1 do in these assays?
KCC2 mod: inactive; ROMK mod: inactive; MT stabilize HCS: inactive; Redox H2O2 prof: inactive; bCat nuc transl: 72

What do the screens show for `CC(C)(C)NS(=O)(=O)c1ccc(CCC(=O)N2CCCC2)cc1`?
KCC2 mod: inactive; ROMK mod: inactive; MT stabilize HCS: inactive; Redox H2O2 prof: inactive; bCat nuc transl: inactive

What do the screens show for `COc1ccc(-c2noc(CCCC(=O)Nc3ccc(C(N)=O)cc3)n2)cc1OC`?
KCC2 mod: inactive; bCat nuc transl: inactive

What do the screens show for `CCc1ccc(/C=C2\SC(=S)N(CCCC(=O)Nc3ccccn3)C2=O)cc1`?
KCC2 mod: inactive; MT stabilize HCS: inactive; Redox H2O2 prof: inactive; bCat nuc transl: inactive

How did Cc1ccc(NC(=O)COC(=O)c2sccc2C)cc1S(=O)(=O)N1CCOCC1 do in these assays?
KCC2 mod: inactive; MT stabilize HCS: inactive; Redox H2O2 prof: inactive; bCat nuc transl: inactive

What do the screens show for `Cc1oc(-c2ccccc2)nc1CS(=O)CC(=O)O` (configuration not stated)?
KCC2 mod: 2.9; MT stabilize HCS: inactive; Redox H2O2 prof: inactive

Results for O=[N+]([O-])c1ccc(N=Nc2c(Cl)cc(O)cc2Cl)cc1 ?
KCC2 mod: 7.5; ROMK mod: -8.77; bCat nuc transl: inactive

How did O=C(Nc1nnc(-c2ccccc2)o1)c1cc(Cl)sc1Cl do in these assays?
KCC2 mod: 60; ROMK mod: 2.3; MT stabilize HCS: inactive; Redox H2O2 prof: inactive; bCat nuc transl: inactive

How did CCOc1ccc(-n2c(C)nc3cc(C(=O)NCCN4CCOCC4)ccc32)cc1 do in these assays?
KCC2 mod: inactive; MT stabilize HCS: inactive; Redox H2O2 prof: inactive; bCat nuc transl: inactive

What do the screens show for `C(=C\c1ccccc1)/CSc1nnc(-c2cnccn2)n1Cc1ccco1`?
MT stabilize HCS: inactive; Redox H2O2 prof: inactive; bCat nuc transl: 56.4

How did CC(c1ccco1)N(C(=O)c1ccccc1NS(=O)(=O)c1cc([N+](=O)[O-])ccc1Cl)c1ccccn1 (configuration not stated) do in these assays?
KCC2 mod: 5.4; MT stabilize HCS: inactive; Redox H2O2 prof: inactive

What do the screens show for `Cc1cccc(CN(CC(=O)N/N=C/c2cccs2)S(=O)(=O)c2ccc(Cl)cc2)c1`?
KCC2 mod: inactive; MT stabilize HCS: inactive; Redox H2O2 prof: inactive; bCat nuc transl: inactive

Results for Cc1ccc(S(=O)(=O)Nc2cnn(-c3ccccc3)c(=O)c2Cl)cc1 ?
KCC2 mod: inactive; MT stabilize HCS: inactive; Redox H2O2 prof: inactive; bCat nuc transl: inactive

How did COC(=O)c1cccc(NS(=O)(=O)c2ccc(OC)cc2)c1C do in these assays?
KCC2 mod: inactive; ROMK mod: inactive; MT stabilize HCS: 35; Redox H2O2 prof: inactive; bCat nuc transl: 53

Results for Oc1ccc(Nc2nc(N3CCCC3)c3ccccc3n2)cc1 ?
ROMK mod: -4.8; MT stabilize HCS: inactive; Redox H2O2 prof: inactive; bCat nuc transl: inactive

Results for Cc1ccc(C2(CCNCc3ccc(N(C)C)cc3)CCOC(C(C)C)C2)cc1 (configuration not stated) ?
KCC2 mod: inactive; ROMK mod: inactive; MT stabilize HCS: inactive; Redox H2O2 prof: inactive; bCat nuc transl: inactive

What do the screens show for `CC1(C)CC(O)(CNCc2ccc3c(c2)OCO3)CCO1` (configuration not stated)?
KCC2 mod: inactive; MT stabilize HCS: inactive; Redox H2O2 prof: inactive; bCat nuc transl: inactive

Results for CCC(CC)c1nnc(NC(=O)c2cccnc2SC)s1 ?
KCC2 mod: inactive; ROMK mod: inactive; MT stabilize HCS: inactive; Redox H2O2 prof: inactive; bCat nuc transl: inactive

What do the screens show for `O=C(NC(=S)NCc1ccc(-c2nc3ccccc3s2)cc1)c1ccco1`?
KCC2 mod: 6.4; MT stabilize HCS: inactive; Redox H2O2 prof: inactive; bCat nuc transl: inactive

How did CC(C)Cc1csc(NC(=O)c2ccccc2Cl)c1C(=O)O do in these assays?
KCC2 mod: inactive; MT stabilize HCS: inactive; Redox H2O2 prof: inactive; bCat nuc transl: inactive

Results for CC(=O)Nc1ccc(S(=O)(=O)N2CCN(c3cccc(C)c3C)CC2)cc1 ?
KCC2 mod: inactive; MT stabilize HCS: 13.6; Redox H2O2 prof: inactive; bCat nuc transl: inactive

Results for CCOc1ccc(NC(=S)N=Nc2c(O)[nH]c3ccccc23)cc1 ?
KCC2 mod: 4.4; ROMK mod: 1.2; MT stabilize HCS: inactive; Redox H2O2 prof: inactive; bCat nuc transl: inactive

Results for Cc1nc2ncccn2c1-c1csc(Nc2ccccc2)n1 ?
KCC2 mod: inactive; ROMK mod: inactive; MT stabilize HCS: 19; Redox H2O2 prof: inactive; bCat nuc transl: inactive

How did O=C(O)CCC(=O)N1CCN(c2ncccc2C(F)(F)F)CC1 do in these assays?
KCC2 mod: inactive; bCat nuc transl: inactive

How did CCOC(=O)c1[nH]c2c(c1C)C(=O)CC(c1ccc(F)cc1)C2 (configuration not stated) do in these assays?
KCC2 mod: inactive; MT stabilize HCS: inactive; Redox H2O2 prof: inactive; bCat nuc transl: 76.3
